Active and inactive are the calls of the source. The rule behind the calls is not given here. Non-standard residues stand in square brackets, D forms with d. Residues, ends and D or L forms follow the SMILES beside them. *: point of attachment. Phe(4-guanidino) = N=C(N)Nc1ccc(C[C@H](N)C(=O)O)cc1; Phe(3-CN) = N#Cc1cccc(C[C@H](N)C(=O)O)c1; Phe(4-CN) = N#Cc1ccc(C[C@H](N)C(=O)O)cc1; Phe(4-NH2) = Nc1ccc(C[C@H](N)C(=O)O)cc1; Hydrocinnamoyl = O=C(CCc1ccccc1)*; 3Pal = N[C@@H](Cc1cccnc1)C(=O)O; 4Pal = N[C@@H](Cc1ccncc1)C(=O)O; Phg = N[C@H](C(=O)O)c1ccccc1; Bz = O=C(c1ccccc1)*
Tests used:
dengue virus type 2 [1] = experiment: Antiviral activity against wild type Dengue virus (serotype 2) infected in human Huh-7 cells assessed as inhibition of viral replication at 50 uM incubated for 48 hrs measured by Cell-Titer Glo Luminescent viability assay; assay type: functional; conditions: Huh-7, 48 h
dengue virus type 2 [2] = experiment: Inhibition of Dengue virus (serotype 2) NS2B-NS3 protease at 50 uM preincubated with protein for 15 mins followed by Abz-Nle-Lys-Arg-Arg-Ser-3-(NO2)Tyr substrate addition measured by continuous fluorometric analysis
Procedure, shortened: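 Continuous FRET assay in 50 mM Tris-HCl pH 9.0, 10% ethylene glycol, 0.0016% Brij 58. DENV2 protease (100 nM) was preincubated 15 min with inhibitor (50 μM final), then Abz-Nle-Lys-Arg-Arg-Ser-3-(NO2)Tyr (50 μM final; Km 105 μM) was added. Read at ex 320/em 405 nm as slope over 15 min, relative to an uninhibited control. Triplicate.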

[3] = target: Genome polyprotein (West Nile virus) (UniProt P06935); experiment: Inhibition of West Nile virus NS2B-NS3 protease at 50 uM preincubated with protein for 15 mins followed by Abz-Gly-Leu-Lys-Arg-Gly-Gly-3-(NO2)-Tyr substrate addition measured by continuous fluorometric analysis
Procedure, shortened: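 WNV NS2B-NS3pro (150 nM) was preincubated 15 min with inhibitor (50 μM final) in 50 mM Tris-HCl pH 9.0, 10% ethylene glycol, 0.0016% Brij 58. Abz-Gly-Leu-Lys-Arg-Gly-Gly-3-(NO2)-Tyr (50 μM; Km 212 μM) started the reaction. Continuous read at ex 320/em 405 nm for 15 min against an uninhibited control. Triplicate.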

[4] = Cytotoxicity against human HuH7 cells at 50 uM incubated for 48 hrs measured by Cell-Titer Glo Luminescent viability Assay; assay type: cell-based; conditions: huh-7, 48 h
[5] = Permeability of the compound at 200 uM incubated for 5 hrs by PAMPA; assay type: physicochemical
Procedure, shortened: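 PAMPA in PBS: donor wells held 200 μM compound (triplicate) against PBS acceptor, 5 h at room temperature. Donor and acceptor concentrations were quantified by RP-18 HPLC-UV against calibration curves (10–200 μM). Pe and membrane retention were calculated by a literature method. Amiloride, caffeine, famotidine, furosemide and phenytoin served as references.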

[6] = Inhibition of Dengue virus (serotype 2) NS2B-NS3 protease preincubated with protein for 15 mins followed by Abz-Nle-Lys-Arg-Arg-Ser-3-(NO2)Tyr substrate addition measured by continuous fluorometric analysis; design: species or system dengue virus type 2
Procedure, shortened: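 DENV2 protease (100 nM) in Tris-HCl pH 9.0/ethylene glycol/Brij 58 buffer, preincubated 15 min with inhibitor, then 50 μM FRET substrate added. Read at ex 320/em 405 nm over 15 min. Done for compounds with ≥70% inhibition, using series of 0–2.5, 0–6 or 0–30 μM, in triplicate, with nonlinear fitting. Ki came from substrate at 50–200 μM via Cheng–Prusoff.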

Prothrombin = Prothrombin (Homo sapiens, UniProt P00734); experiment: Inhibition of human thrombin at 25 uM preincubated with protein for 15 mins followed by boc-Val-Pro-Arg-AMC substrate addition measured after 10 mins by continuous fluorometric analysis
Trypsin [7] = target: T1, Trypsin (Homo sapiens, UniProt P07477+P07478+P35030); experiment: Inhibition of trypsin (unknown origin) at 50 uM preincubated with protein for 15 mins followed by boc-Val-Pro-Arg-AMC substrate addition measured by continuous fluorometric analysis; assay type: protein assay
Procedure, shortened: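 Trypsin (1 nM) was preincubated 15 min with inhibitor (50 μM final) in 50 mM Tris-HCl pH 7.5, 150 mM NaCl, 0.05% Tween 20. boc-Val-Pro-Arg-AMC (50 μM final) was added. Continuous fluorescence at ex 355/em 460 nm; rate compared with an uninhibited control. Triplicate.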

Trypsin [8] = target: T1, Trypsin; experiment: Inhibition of trypsin (unknown origin) preincubated with protein for 15 mins followed by boc-Val-Pro-Arg-AMC substrate addition measured by continuous fluorometric analysis; assay type: protein assay
[9] = Half life in Sprague-Dawley rat liver microsomes at 100 uM incubated for 30 mins by HPLC analysis; assay type: ADME
Procedure, shortened: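 Pooled male Sprague-Dawley rat liver microsomes (0.2 mg/mL protein) with NADPH (5 mM) in DPBS, preincubated 15 min at 37 °C. Compound (100 μM) was then incubated 30 min at 37 °C. Aliquots at 0, 2, 5, 10, 20 and 30 min were quenched with acetonitrile, iced, and centrifuged. Parent remaining was measured by RP-HPLC-UV peak area versus reference. Testosterone served as activity control.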

Genome polyprotein = Genome polyprotein (West Nile virus, UniProt P06935); experiment: Inhibition of West Nile virus NS2B-NS3 protease preincubated with protein for 15 mins followed by Abz-Gly-Leu-Lys-Arg-Gly-Gly-3-(NO2)-Tyr substrate addition measured by continuous fluorometric analysis
Procedure, shortened: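 WNV protease (150 nM), 15-min preincubation with inhibitor in pH 9.0 Tris buffer, then 50 μM FRET substrate. Read at ex 320/em 405 nm. Done for compounds with ≥90% single-point inhibition, using graded inhibitor concentrations in triplicate, with the curve fitted.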

Genome polyprotein (West Nile virus), sequence (P06935 whole entry): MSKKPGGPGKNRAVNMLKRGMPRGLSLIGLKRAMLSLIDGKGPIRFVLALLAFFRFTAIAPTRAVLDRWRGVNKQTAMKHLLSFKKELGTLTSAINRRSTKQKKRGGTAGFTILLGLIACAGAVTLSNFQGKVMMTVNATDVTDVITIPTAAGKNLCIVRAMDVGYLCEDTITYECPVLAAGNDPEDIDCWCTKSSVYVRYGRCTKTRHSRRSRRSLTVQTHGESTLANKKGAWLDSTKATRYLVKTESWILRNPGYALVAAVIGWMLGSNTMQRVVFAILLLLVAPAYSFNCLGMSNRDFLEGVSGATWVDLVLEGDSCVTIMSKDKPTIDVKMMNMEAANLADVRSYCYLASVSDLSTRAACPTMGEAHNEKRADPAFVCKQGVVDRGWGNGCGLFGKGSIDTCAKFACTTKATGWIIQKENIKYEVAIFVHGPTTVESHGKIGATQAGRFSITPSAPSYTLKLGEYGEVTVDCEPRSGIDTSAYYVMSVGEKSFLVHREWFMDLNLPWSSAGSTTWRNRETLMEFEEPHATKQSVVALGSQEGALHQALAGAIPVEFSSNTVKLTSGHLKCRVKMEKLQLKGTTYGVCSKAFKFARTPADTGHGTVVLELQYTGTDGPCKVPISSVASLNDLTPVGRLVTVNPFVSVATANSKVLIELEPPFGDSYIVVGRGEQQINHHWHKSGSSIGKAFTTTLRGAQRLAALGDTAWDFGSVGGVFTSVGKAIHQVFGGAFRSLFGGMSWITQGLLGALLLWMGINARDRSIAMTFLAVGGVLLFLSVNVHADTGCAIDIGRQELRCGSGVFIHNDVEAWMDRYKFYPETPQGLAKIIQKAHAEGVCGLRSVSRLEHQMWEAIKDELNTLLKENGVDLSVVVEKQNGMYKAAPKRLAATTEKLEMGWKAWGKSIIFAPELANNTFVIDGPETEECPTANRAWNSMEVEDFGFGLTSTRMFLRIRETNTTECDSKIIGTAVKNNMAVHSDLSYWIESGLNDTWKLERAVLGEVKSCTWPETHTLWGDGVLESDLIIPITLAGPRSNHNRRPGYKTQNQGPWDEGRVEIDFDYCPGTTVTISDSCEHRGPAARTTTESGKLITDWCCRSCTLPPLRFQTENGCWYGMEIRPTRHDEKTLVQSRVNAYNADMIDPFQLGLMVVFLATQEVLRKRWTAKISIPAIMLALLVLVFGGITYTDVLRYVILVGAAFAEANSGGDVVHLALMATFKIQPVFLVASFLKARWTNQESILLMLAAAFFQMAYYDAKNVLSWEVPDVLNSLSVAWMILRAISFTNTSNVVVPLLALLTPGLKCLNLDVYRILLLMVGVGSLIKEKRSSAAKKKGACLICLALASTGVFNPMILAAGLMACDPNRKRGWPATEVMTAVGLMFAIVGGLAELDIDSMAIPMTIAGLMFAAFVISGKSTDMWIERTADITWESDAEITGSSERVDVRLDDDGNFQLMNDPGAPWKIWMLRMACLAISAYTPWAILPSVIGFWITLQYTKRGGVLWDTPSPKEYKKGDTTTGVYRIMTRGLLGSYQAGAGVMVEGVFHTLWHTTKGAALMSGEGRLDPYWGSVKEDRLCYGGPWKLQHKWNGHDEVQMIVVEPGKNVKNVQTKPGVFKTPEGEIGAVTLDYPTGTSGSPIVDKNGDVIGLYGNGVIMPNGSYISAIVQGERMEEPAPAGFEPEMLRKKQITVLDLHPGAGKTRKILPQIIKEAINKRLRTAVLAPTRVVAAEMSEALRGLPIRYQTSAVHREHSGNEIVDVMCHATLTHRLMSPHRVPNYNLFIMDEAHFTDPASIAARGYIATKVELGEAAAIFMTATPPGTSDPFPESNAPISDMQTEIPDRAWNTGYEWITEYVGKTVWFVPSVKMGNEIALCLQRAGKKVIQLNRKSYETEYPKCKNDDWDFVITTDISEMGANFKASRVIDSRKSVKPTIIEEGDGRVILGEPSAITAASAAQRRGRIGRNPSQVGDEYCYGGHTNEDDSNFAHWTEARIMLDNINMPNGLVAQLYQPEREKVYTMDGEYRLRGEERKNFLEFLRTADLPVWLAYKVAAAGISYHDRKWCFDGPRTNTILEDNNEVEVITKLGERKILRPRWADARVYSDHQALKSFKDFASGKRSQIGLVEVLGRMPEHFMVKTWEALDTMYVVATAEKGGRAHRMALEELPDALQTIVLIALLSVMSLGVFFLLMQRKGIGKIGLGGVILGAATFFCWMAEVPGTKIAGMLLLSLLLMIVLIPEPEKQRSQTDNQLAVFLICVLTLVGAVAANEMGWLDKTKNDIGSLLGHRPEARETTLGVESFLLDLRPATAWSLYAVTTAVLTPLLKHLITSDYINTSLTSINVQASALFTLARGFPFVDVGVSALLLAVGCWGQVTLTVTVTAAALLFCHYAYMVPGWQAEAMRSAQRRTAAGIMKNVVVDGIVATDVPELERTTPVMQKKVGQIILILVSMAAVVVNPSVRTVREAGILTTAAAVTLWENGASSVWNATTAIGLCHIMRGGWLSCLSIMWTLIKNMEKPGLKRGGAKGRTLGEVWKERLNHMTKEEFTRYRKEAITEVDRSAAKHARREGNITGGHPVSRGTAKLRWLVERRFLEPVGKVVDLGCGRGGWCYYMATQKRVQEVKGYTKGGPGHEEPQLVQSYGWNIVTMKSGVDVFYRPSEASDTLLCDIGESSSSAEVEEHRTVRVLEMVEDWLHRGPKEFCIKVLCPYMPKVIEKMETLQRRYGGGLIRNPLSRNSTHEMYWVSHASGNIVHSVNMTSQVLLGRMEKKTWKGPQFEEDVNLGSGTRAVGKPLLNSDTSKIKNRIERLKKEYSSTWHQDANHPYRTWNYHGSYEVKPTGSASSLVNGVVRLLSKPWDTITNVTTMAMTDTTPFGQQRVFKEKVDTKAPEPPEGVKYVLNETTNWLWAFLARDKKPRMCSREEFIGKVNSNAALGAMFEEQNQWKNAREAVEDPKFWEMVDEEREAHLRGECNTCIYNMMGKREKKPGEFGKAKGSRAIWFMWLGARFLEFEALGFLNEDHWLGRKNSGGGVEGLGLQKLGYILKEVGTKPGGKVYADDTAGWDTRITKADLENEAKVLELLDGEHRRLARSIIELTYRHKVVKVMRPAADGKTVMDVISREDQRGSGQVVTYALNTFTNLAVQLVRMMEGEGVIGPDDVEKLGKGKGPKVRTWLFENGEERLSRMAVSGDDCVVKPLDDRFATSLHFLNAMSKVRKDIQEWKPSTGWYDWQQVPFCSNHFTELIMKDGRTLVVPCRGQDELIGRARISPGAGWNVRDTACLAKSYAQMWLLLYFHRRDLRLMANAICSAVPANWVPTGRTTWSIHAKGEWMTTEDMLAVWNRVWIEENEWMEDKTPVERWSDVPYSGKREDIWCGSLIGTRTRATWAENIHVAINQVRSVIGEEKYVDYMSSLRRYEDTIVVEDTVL
Genome polyprotein, sequence (P06935 1371-1501 limits assumed): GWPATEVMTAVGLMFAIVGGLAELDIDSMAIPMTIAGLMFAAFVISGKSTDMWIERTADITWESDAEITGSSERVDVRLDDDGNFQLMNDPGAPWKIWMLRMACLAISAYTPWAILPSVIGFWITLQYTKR
Genome polyprotein, sequence (P06935 1502-2120 limits assumed): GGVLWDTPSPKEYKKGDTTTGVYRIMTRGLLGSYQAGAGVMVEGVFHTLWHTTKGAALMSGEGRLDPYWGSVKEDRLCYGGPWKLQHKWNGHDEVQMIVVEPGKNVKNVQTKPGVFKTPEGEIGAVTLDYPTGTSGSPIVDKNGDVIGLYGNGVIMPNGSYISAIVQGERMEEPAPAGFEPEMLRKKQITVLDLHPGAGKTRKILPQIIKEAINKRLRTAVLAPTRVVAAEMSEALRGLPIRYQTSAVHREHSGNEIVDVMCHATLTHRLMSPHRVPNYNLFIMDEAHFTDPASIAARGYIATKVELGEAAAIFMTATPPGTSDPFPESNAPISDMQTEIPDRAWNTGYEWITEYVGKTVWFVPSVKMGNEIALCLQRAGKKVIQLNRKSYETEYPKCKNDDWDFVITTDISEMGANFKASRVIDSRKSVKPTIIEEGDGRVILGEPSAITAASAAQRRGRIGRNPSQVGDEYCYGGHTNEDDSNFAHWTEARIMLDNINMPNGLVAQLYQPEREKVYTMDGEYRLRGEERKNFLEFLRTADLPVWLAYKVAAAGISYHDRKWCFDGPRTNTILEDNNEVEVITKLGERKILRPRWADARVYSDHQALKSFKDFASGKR

SMILES	inhibition at 50 µM (dengue virus type 2 [1])	inhibition (dengue virus type 2 [2])	inhibition [3]	Activity [4]	permeability [5]	IC50 [6]	Ki [6]	inhibition (Prothrombin)	inhibition (Trypsin [7])	IC50 (Trypsin [8])	half-life at 100 µM [9]	IC50 (Genome polyprotein)
N=C(N)c1ccc(C[C@H](NC(=O)c2ccccc2)C(=O)N[C@@H](CCCCN)C(=O)N[C@H](C(N)=O)c2ccccc2)cc1	32.4%	100%	59.1%	Non-toxic	impermeable	440 nM	232 nM	18%	17.4%	–	–	–
N=C(N)NCCC[C@H](NC(=O)c1ccc(C(F)(F)F)cc1)C(=O)N[C@@H](CCCCN)C(=O)N[C@H](C(N)=O)c1ccccc1	–	98.7%	85.3%	–	–	1020 nM	–	7.7%	11.5%	–	–	–
N=C(N)NCCC[C@H](NC(=O)CCc1ccccc1)C(=O)N[C@@H](CCCCN)C(=O)N[C@H](C(N)=O)c1ccccc1 (Hydrocinnamoyl-Arg-Lys-[Phg]-NH2)	–	95.9%	45.3%	–	–	2700 nM	–	2.5%	2.3%	–	–	–
N#Cc1ccc(C[C@H](NC(=O)c2ccccc2)C(=O)N[C@@H](CCCCN)C(=O)N[C@H](C(N)=O)c2ccccc2)cc1 (Bz-[Phe(4-CN)]-Lys-[Phg]-NH2)	–	22%	4.7%	–	–	–	–	7.5%	0.7%	–	–	–
NCCCC[C@H](NC(=O)[C@H](Cc1ccc(N)cc1)NC(=O)c1ccccc1)C(=O)N[C@H](C(N)=O)c1ccccc1 (Bz-[Phe(4-NH2)]-Lys-[Phg]-NH2)	–	21.1%	23.8%	–	–	–	–	2.3%	0%	–	–	–
N=C(N)c1ccc(C[C@H](NC(=O)c2ccc(C(F)(F)F)cc2)C(=O)N[C@@H](CCCCN)C(=O)N[C@H](C(N)=O)c2ccccc2)cc1	38.2%	99.8%	69.9%	Non-toxic	impermeable	210 nM	139 nM	50.3%	43.4%	–	–	–
N=C(N)Nc1ccc(C[C@H](NC(=O)c2ccc(C(F)(F)F)cc2)C(=O)N[C@@H](CCCCN)C(=O)N[C@H](C(N)=O)c2ccccc2)cc1	–	100%	42.2%	–	impermeable	690 nM	–	inactive	12.8%	–	–	–
N=C(N)Nc1cccc([C@H](NC(=O)c2ccccc2)C(=O)N[C@@H](CCCCN)C(=O)N[C@H](C(N)=O)c2ccccc2)c1	–	98.8%	89.4%	–	impermeable	3090 nM	–	41.7%	90.8%	7100 nM	–	–
N=C(N)c1cccc(C[C@H](NC(=O)c2ccc(C(F)(F)F)cc2)C(=O)N[C@@H](CCCCN)C(=O)N[C@H](C(N)=O)c2ccccc2)c1	–	95.8%	76.1%	–	impermeable	5810 nM	–	66.6%	27.1%	–	–	–
C[C@]12CC[C@H]3[C@@H](CCC4=CC(=O)CC[C@@]43C)[C@@H]1CC[C@@H]2O [TESTOSTERONE]	–	–	–	–	–	–	–	–	–	–	63 min	–
N=C(N)c1ccc(C[C@H](NC(=O)CCc2ccccc2)C(=O)N[C@@H](CCCCN)C(=O)N[C@H](C(N)=O)c2ccccc2)cc1	58.8%	101%	67.7%	Non-toxic	impermeable	260 nM	160 nM	24.7%	4.4%	–	22 min	–
NCCCC[C@H](NC(=O)[C@H](Cc1cccc(CN)c1)NC(=O)c1ccccc1)C(=O)N[C@H](C(N)=O)c1ccccc1	–	82.4%	68.6%	–	impermeable	11800 nM	–	5.6%	11.2%	–	–	–
NCCCC[C@H](NC(=O)[C@H](Cc1cccnc1)NC(=O)c1ccccc1)C(=O)N[C@H](C(N)=O)c1ccccc1 (Bz-[3Pal]-Lys-[Phg]-NH2)	–	17.5%	23.8%	–	–	–	–	1.8%	3.4%	–	–	–
N=C(N)c1ccc([C@H](NC(=O)c2ccccc2)C(=O)N[C@@H](CCCCN)C(=O)N[C@H](C(N)=O)c2ccccc2)cc1	–	24.8%	59.5%	–	–	–	–	5.5%	19.2%	–	–	–
CC(=O)Nc1ccc(C[C@H](NC(=O)c2ccccc2)C(=O)N[C@@H](CCCCN)C(=O)N[C@H](C(N)=O)c2ccccc2)cc1 (Bz-[Phe(4-NH2)](Ac)-Lys-[Phg]-NH2)	–	34.8%	93.7%	–	impermeable	–	–	7.4%	0%	–	–	3850 nM
N=C(N)Nc1ccc(C[C@H](NC(=O)CCc2ccccc2)C(=O)N[C@@H](CCCCN)C(=O)N[C@H](C(N)=O)c2ccccc2)cc1 (Hydrocinnamoyl-[Phe(4-guanidino)]-Lys-[Phg]-NH2)	8.8%	101%	44.3%	Non-toxic	impermeable	890 nM	–	6.4%	23.6%	–	18 min	–
NCCCC[C@H](NC(=O)[C@H](Cc1ccncc1)NC(=O)c1ccccc1)C(=O)N[C@H](C(N)=O)c1ccccc1 (Bz-[4Pal]-Lys-[Phg]-NH2)	–	12%	0%	–	–	–	–	3.8%	0%	–	–	–
N#Cc1cccc(C[C@H](NC(=O)c2ccccc2)C(=O)N[C@@H](CCCCN)C(=O)N[C@H](C(N)=O)c2ccccc2)c1 (Bz-[Phe(3-CN)]-Lys-[Phg]-NH2)	–	29.6%	15.6%	–	–	–	–	4%	0%	–	–	–
NCCCC[C@H](NC(=O)[C@H](Cc1cccc(N)c1)NC(=O)c1ccccc1)C(=O)N[C@H](C(N)=O)c1ccccc1	–	28.9%	23.7%	–	–	–	–	inactive	4.7%	–	–	–
N=C(N)c1cccc(C[C@H](NC(=O)c2ccccc2)C(=O)N[C@@H](CCCCN)C(=O)N[C@H](C(N)=O)c2ccccc2)c1	–	94%	39.5%	–	impermeable	3070 nM	–	71.1%	37%	–	–	–
CC(=N)Nc1ccc(C[C@H](NC(=O)c2ccccc2)C(=O)N[C@@H](CCCCN)C(=O)N[C@H](C(N)=O)c2ccccc2)cc1	–	76.6%	34.2%	–	impermeable	12700 nM	–	7.7%	0%	–	–	–
N=C(N)Nc1ccc(C[C@H](NC(=O)c2ccccc2)C(=O)N[C@@H](CCCCN)C(=O)N[C@H](C(N)=O)c2ccccc2)cc1 (Bz-[Phe(4-guanidino)]-Lys-[Phg]-NH2)	–	99.9%	64.7%	–	impermeable	580 nM	–	7.6%	16.2%	–	–	–
N=C(N)NCCC[C@H](NC(=O)c1ccccc1)C(=O)N[C@@H](CCCCN)C(=O)N[C@H](C(N)=O)c1ccccc1 (Bz-Arg-Lys-[Phg]-NH2)	40.3%	–	–	Non-toxic	–	–	–	–	0.5%	–	–	–

— ChEMBL document CHEMBL3627637, “Phenylalanine and Phenylglycine Analogues as Arginine Mimetics in Dengue Protease Inhibitors” (J Med Chem, 2015)
